{"source": "paper PMC4428392", "about": "(Anti-Cancer Agents in Medicinal Chemistry, 2014)", "key": {"MCF-7": {"system": "MCF-7", "assay": "MTT cytotoxicity assay in normoxia and hypoxia, MCF-7", "type": "cell-based, Human", "how_it_was_run": "(§1)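 MCF-7 and HCT-116 were grown in DMEM; NCI-H460 in RPMI 1640 plus 10 mM HEPES; all media had 10% FBS, pyruvate and 1.5 g/L bicarbonate. Cells were seeded at 20000/well and grown 24 h at 20% O2, 5% CO2, 37 °C. Serial compound concentrations were then given for 24 h in normoxia, or for 6 h hypoxia (3% O2) followed by 18 h normoxia. MTT was read at 545 nm. IC50 came from linear regression of % inhibition versus log concentration, and HCR = IC50 normoxia/IC50 hypoxia.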"}, "NCI-H460": {"system": "NCI-H460", "assay": "MTT cytotoxicity assay in normoxia and hypoxia, NCI-H460", "type": "cell-based, Human", "settings": "Homo sapiens", "how_it_was_run": "as §1"}, "HCT-116": {"system": "HCT-116", "assay": "MTT cytotoxicity assay in normoxia and hypoxia, HCT-116", "type": "cell-based, Human", "settings": "for IC50: Homo sapiens", "how_it_was_run": "as §1"}, "[1]": {"assay": "Partition coefficient octanol/aqueous buffer pH 7.4 by HPLC", "type": "physicochemical", "settings": "octanol/phosphate buffer pH 7.4, HPLC", "how_it_was_run": "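Octanol/phosphate buffer (pH 7.4) distribution was determined by HPLC at the compound retention time. Conditions: RP-18E column (4.6 × 150 mm, 5 µm) at 25 °C; isocratic water:acetonitrile 70:30 with 0.7% acetic acid at 0.5 mL/min; UV detection at 285 nm. Samples were dissolved in DMSO or methanol.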"}, "HCT-116 cells [2]": {"system": "HCT-116 cells", "assay": "Cell cycle assay by flow cytometry", "type": "cell-based, Human", "settings": "24 h"}, "HCT-116 cells [3]": {"system": "HCT-116 cells", "assay": "ROS analysis by flow cytometry", "type": "cell-based, Human", "how_it_was_run": "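HCT-116 cells were treated with test compound at 15 or 30 µM in normoxia or hypoxia (24 h per methods; legend states 18 h). They were stained with CM-H2DCFDA for 45 min, collected, and analysed on a FACSCalibur flow cytometer. Fluorescence was normalised to solvent control; mean ± SEM, n=3.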"}, "[4]": {"system": "caspase 3/7 in HCT-116 cells", "assay": "Caspase 3/7 activity", "type": "cell-based, Human", "settings": "30 µM, 24 h", "how_it_was_run": "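HCT-116 cells were exposed to test compound at 30 µM for 24 h in normoxia or hypoxia. Cells were harvested, washed in PBS, centrifuged (350 g, 5 min) and stained with a FAM-FLICA caspase-3/7 inhibitor kit. Active caspase 3/7 was measured by flow cytometry. Data are mean ± SEM, n=3, compared with solvent control by one-way ANOVA with Tukey post hoc test.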"}, "γ-H2AX in HCT-116 cells": {"system": "γ-H2AX in HCT-116 cells", "assay": "Level of γ-H2AX by flow cytometry", "type": "cell-based, Human", "settings": "30 µM, 24 h"}, "[5]": {"system": "cleaved PARP in HCT-116 cells", "assay": "Level of cleaved PARP by flow cytometry", "type": "cell-based, Human", "settings": "HCT-116, hypoxia, 30 µM, 24 h"}, "[6]": {"system": "γ-H2AX and cleaved PARP in HCT-116 cells", "assay": "Dual-parameter γ-H2AX and cleaved PARP flow cytometry", "type": "cell-based, Human", "settings": "30 µM, 24 h"}}, "note": "Several values for one entry are separate records, joined by “and”; a condition that tells them apart may be missing. Equal values may be shown once. Read-outs that look alike come from different tables or passages of the source.", "data": [{"smiles": "Nc1n[n+]([O-])c2ccccc2[n+]1[O-]", "note": "[TPZ, 3-amino-1,2,4-benzotriazine-1,4-dioxide, reference compound]", "values": [{"measurement": "HCR = IC50 (aerobic)/IC50 (hypoxia)", "setting": "MCF-7", "value": 6.3}, {"measurement": "IC50", "setting": "NCI-H460; NCI-H460, 24 h, read-out: Cytotoxicity (IC50) NCI-H460 N", "value": "85 ± 9.7", "unit": "µM"}, {"measurement": "IC50", "setting": "NCI-H460; NCI-H460, read-out: Cytotoxicity (IC50) NCI-H460 H", "value": "32.9 ± 2.1", "unit": "µM"}, {"measurement": "HCR = hypoxic cytotoxicity ratio IC50 (aerobic)/IC50 (hypoxic)", "setting": "HCT-116; HCT-116", "value": 2.6}, {"measurement": "IC50", "setting": "HCT-116; HCT-116, 24 h, read-out: Cytotoxicity (IC50) HCT-116 N", "value": "89.1 ± 14.5", "unit": "µM"}, {"measurement": "IC50", "setting": "HCT-116; HCT-116, read-out: Cytotoxicity (IC50) HCT-116 H", "value": "34.8 ± 8.3", "unit": "µM"}, {"measurement": "IC50", "setting": "HCT-116; HCT-116, read-out: Cytotoxicity (IC50), cell kill under hypoxia", "value": 34.8, "unit": "µM"}, {"measurement": "Log P7.4", "setting": "[1]", "value": -0.42}, {"measurement": "G1 (%)", "setting": "HCT-116 cells [2]; HCT-116, hypoxia, 15 µM", "value": "22.5±9.4", "unit": "%"}, {"measurement": "G2/M (%)", "setting": "HCT-116 cells [2]; HCT-116, hypoxia, 15 µM", "value": "35.2% and 35.2±4.9%"}, {"measurement": "S (%)", "setting": "HCT-116 cells [2]; HCT-116, hypoxia, 15 µM", "value": "34.7±6.0", "unit": "%"}, {"measurement": "Sub-G1 (%)", "setting": "HCT-116 cells [2]; HCT-116, hypoxia, 15 µM", "value": "7.3% and 7.3±2.7%"}, {"measurement": "G1 (%)", "setting": "HCT-116 cells [2]; HCT-116, hypoxia, 30 µM", "value": "26.3±5.5", "unit": "%"}, {"measurement": "G2/M (%)", "setting": "HCT-116 cells [2]; HCT-116, hypoxia, 30 µM", "value": "27.3% and 27.3±1.3%"}, {"measurement": "S (%)", "setting": "HCT-116 cells [2]; HCT-116, hypoxia, 30 µM", "value": "29.6±4.7", "unit": "%"}, {"measurement": "Sub-G1 (%)", "setting": "HCT-116 cells [2]; HCT-116, hypoxia, 30 µM", "value": "16.5% and 16.5±1.2%"}, {"measurement": "G1 (%)", "setting": "HCT-116 cells [2]; HCT-116, normoxia, 15 µM", "value": "41.9±1.7", "unit": "%"}, {"measurement": "G2/M (%)", "setting": "HCT-116 cells [2]; HCT-116, normoxia, 15 µM", "value": "33.1% and 33.1±3.7%"}, {"measurement": "S (%)", "setting": "HCT-116 cells [2]; HCT-116, normoxia, 15 µM", "value": "21.9±2.4", "unit": "%"}, {"measurement": "G1 (%)", "setting": "HCT-116 cells [2]; HCT-116, normoxia, 30 µM", "value": "35.3% and 35.3±1.4%"}, {"measurement": "G2/M (%)", "setting": "HCT-116 cells [2]; HCT-116, normoxia, 30 µM", "value": "39.1% and 39.1±4.0%"}, {"measurement": "S (%)", "setting": "HCT-116 cells [2]; HCT-116, normoxia, 30 µM", "value": "22.1±2.9", "unit": "%"}, {"measurement": "Sub-G1 (%)", "setting": "HCT-116 cells [2]; HCT-116, normoxia, 30 µM", "value": "3.2±0.5", "unit": "%"}, {"measurement": "increase of ROS relative to control medium", "setting": "HCT-116 cells [3]; HCT-116, hypoxia, 15 µM", "value": 6, "unit": "fold"}, {"measurement": "increase of ROS relative to control medium", "setting": "HCT-116 cells [3]; HCT-116, hypoxia, 30 µM", "value": 10.5, "unit": "fold"}, {"measurement": "increase of ROS relative to control medium", "setting": "HCT-116 cells [3]; HCT-116, normoxia, 15 µM", "value": 1.5, "unit": "fold"}, {"measurement": "increase of ROS relative to control medium", "setting": "HCT-116 cells [3]; HCT-116, normoxia, 30 µM", "value": 2, "unit": "fold"}, {"measurement": "level of active caspase 3/7", "setting": "[4]; HCT-116, hypoxia, solvent control 7%", "value": "about 41%"}, {"measurement": "effect on level of active caspase 3/7", "setting": "[4]; HCT-116, normoxia", "value": "no apparent effect"}, {"measurement": "expression of γ-H2AX", "setting": "γ-H2AX in HCT-116 cells; HCT-116, hypoxia, solvent control 4%", "value": "around 30%"}, {"measurement": "effect on expression of γ-H2AX", "setting": "γ-H2AX in HCT-116 cells; HCT-116, normoxia", "value": "no significant effect"}, {"measurement": "cleaved PARP", "setting": "[5]", "value": "approximately 10%"}, {"measurement": "cells expressing both γ-H2AX and cleaved PARP (upper right quadrant)", "setting": "[6]; HCT-116, hypoxia", "value": 1.9, "unit": "%"}, {"measurement": "cells expressing both γ-H2AX and cleaved PARP (upper right quadrant)", "setting": "[6]; HCT-116, normoxia", "value": 0.1, "unit": "%"}]}]}
